These results are taken from PubChem BioAssay AID623899 (Broad Institute, 2012).

“And” between values parts separate entries of the source, which are not always exact repeats. Equal entries are not always repeated. The source made the active and inactive calls.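 How the source made its calls: active means falling signal with AC50 at or below twice the highest valid dose tested for that sample; inconclusive means flat curve at 30 to 70% inhibition, or unreliable fit; inactive means the rest.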 Where only a bound is given, the exact number is not on record here.

Tested on in one assay: not listed separately
Briefly: C. albicans growth inhibitors tested alone, no fluconazole – CaCi-2 strain, dry powder, plate reader, set 2, dose response (AID 623899). The conditions noted are these: C. albicans CaCi-2 growth, Alamar Blue fluorescence, 48 h; at 26 µM (top of the series). The essentials:
(§1)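 System: fluconazole-resistant C. albicans strain CaCi-2 / Input: inoculum OD600 0.00015 / Dosing: dose-response series of pinned test compound / Timing: compound exposure 48 h, 37 °C, humidified, static, then dye 2 h / Measured by: Alamar Blue fluorescence, read 2 h after dye addition / Controls: amphotericin 10 µM as positive control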
For the compound `CCCCN1C(=O)N(c2ccc(C)cc2)C2(CCCCC2)C1=O`, the activity change, negative = inhibition is 9.77% (inactive). On the same count and under the same terms, the figure for `Cc1ccc(N2C(=S)NC(=O)C23CCOCC3)cc1` is -17.4% (inactive); for `Cc1ccc(N2C(=O)C(=O)NC2=S)cc1` it is 9.23% (inactive). Same read-out and setting: the figure for `CCOC(=O)N1C(=S)N(c2ccc(C)cc2)C2(CCCCC2)C1=NCc1ccccc1` is 3.84% (inactive). Still for that read-out and setting: the figure for `CCOC(=O)N1C(=O)C2(CCCCC2)NC1=S` is 0.477% (inactive). As to `Cc1ccc(N2C(=O)N(C)C(=O)C23CCCCC3)cc1`, the activity change, negative = inhibition is 8.26% (inactive). As for `Cc1ccc(N2C(=S)N(S(C)(=O)=O)C(=O)C23CCCCC3)cc1`, the activity change, negative = inhibition was 8.47% (inactive). On the same count and under the same terms, the figure for `Cc1ccc(N2C(=S)NC(=O)C2(C)C)cc1` is 2.43% (inactive). On the same count and under the same terms, the figure for `Cc1ccc(N2C(=S)NC(=O)C23CCC3)cc1` is -14.6% (inactive); for `CCOC(=O)N1C(=O)N(c2ccc(C)cc2)C2(CCCCC2)C1=O` it is -28.5% (inactive); for `Cc1ccc(N2CC(=O)NC2=O)cc1` it is -7.46% (inactive).

Consider `CCCC(=O)N1C(=O)C2(CCCCC2)N(c2ccc(C)cc2)C1=S`, for which the activity change, negative = inhibition was 15.2% (inactive). Same read-out and setting: the figure for `CCOC(=O)N1C(=O)C2(CCCCC2)N(C(C)C)C1=S` is -20% (inactive). Consider `Cc1ccc(N2C(=O)NC(=O)C23CCCCC3)cc1`, for which the activity change, negative = inhibition is 14.7% (inactive). Still for that read-out and setting: the figure for `O=C1NC(=S)N(Cc2ccccc2)C12CCCCC2` is 0.564% (inactive); for `CCOC(=O)N1C(=O)C2(CCCCC2)N(c2ccc(C(C)C)cc2)C1=S` it is -19.6% (inactive); for `CCOC(=O)N1C(=O)C2(CCC2)N(c2ccc(C)cc2)C1=S` it is 18% (inactive). As to `Cc1ccc(N2CC(=O)NC2=S)cc1`, the activity change, negative = inhibition was -6.22% (inactive). Same read-out and setting: the figure for `CCOC(=O)N1C(=S)NC(=O)C12CCCCC2` is 6.84% (inactive); for `O=C1NC(=S)NC12CCCCC2` it is 4.86% (inactive). For the compound `Cc1ccc(N2C(=O)C3(CCCCC3)NC2=S)cc1`, the activity change, negative = inhibition is 9.21% (inactive).

`CCOC(=O)N1C(=S)N(c2ccc(C)cc2)C(=O)C12CCCCC2`: the activity change, negative = inhibition was 6.88% (inactive). Consider `CCOC(=O)N1C(=O)C(C)(C)N(c2ccc(C)cc2)C1=S`, for which the activity change, negative = inhibition was 17.8% (inactive). On the same count and under the same terms, the figure for `Cc1ccc(N2C(=S)NC(=O)C23CCCC3)cc1` is 7.79% (inactive). On the same count and under the same terms, the figure for `O=C1NC(=S)N(c2ccc(F)cc2)C12CCCCC2` is -13.4% (inactive). Turning to `CC(C)N1C(=S)NC(=O)C12CCCCC2`, the activity change, negative = inhibition was -4.41% (inactive). Take `Cc1ccc(N2C(=S)N(C(=O)OCc3ccccc3)C(=O)C23CCCCC3)cc1`: the activity change, negative = inhibition was 1.35% (inactive). The same measure, in the same setting: the figure for `Cc1ccc(N2C(=S)N(C(=O)Oc3ccccc3)C(=O)C23CCCCC3)cc1` is 9.01% (inactive); for `Cc1ccc(N2C(=S)N(C)C(=O)C23CCCCC3)cc1` it is -8.14% (inactive) and -15.3% (inactive).

The subject of another assay is C. albicans CaCi-2 growth, Alamar Blue fluorescence, 48 h. The assay is described as above.
Conditions: not given
An outline of the steps: as §1
As for `CCOC(=O)N1C(=O)C2(CCCCC2)N(c2ccc(C)cc2)C1=S`, the AC50 is 0.359 µM and 0.303 µM.

Regarding `O=C1NC(=S)N(c2ccccc2)C12CCCCC2`, the AC50 was > 52 µM (inactive). The same measure, in the same setting: the figure for `CCOC(=O)N1C(=O)C2(CCCCC2)N(c2ccc(C#N)cc2)C1=S` is under 0.1 µM; for `CCOC(=O)N1C(=O)C2(CCOCC2)N(c2ccc(C)cc2)C1=S` it is 20.6 µM. Same read-out and setting: the figure for `CCOC(=O)N1C(=O)C2(CCCCC2)N(c2ccc(C(F)(F)F)cc2)C1=S` is 0.841 µM; for `CCOC(=O)N1C(=O)C2(CCCCC2)N(c2ccccc2C)C1=S` it is 1.2 µM.

As for `CCOC(=O)N1C(=O)C2(CCCCC2)N(Cc2ccccc2)C1=S`, the AC50 was 3.76 µM. Still for that read-out and setting: the figure for `CCCOC(=O)N1C(=O)C2(CCCCC2)N(c2ccc(C)cc2)C1=S` is 5.9 µM; for `CCOC(=O)N1C(=O)C2(CCCCC2)N(c2ccc(CC)cc2)C1=S` it is 1.9 µM. For `CCOC(=O)N1C(=O)C2(CCCCC2)N(c2ccc(F)cc2)C1=S`, the AC50 is under 0.1 µM. Same read-out and setting: the figure for `CCCCN1C(=O)N(c2ccc(C)cc2)C2(CCCCC2)C1=S` is > 52 µM (inactive); for `CCOC(=O)N1C(=O)C2(CCCCC2)N(c2ccc(Cl)cc2)C1=S` it is under 0.1 µM; for `Cc1ccc(N2C(=S)NC(=O)C23CCCCC3)cc1` it is > 52 µM (inactive). Still for that read-out and setting: the figure for `CCCc1ccc(N2C(=S)N(C(=O)OCC)C(=O)C23CCCCC3)cc1` is 6.91 µM; for `CCOC(=O)N1C(=O)C2(CCCCC2)N(c2ccc(OC)cc2)C1=S` it is 1.78 µM. As to `CC1/C=C/C=C\C=C\C=C\C=C\C=C\C=C\C(O[C@H]2OC(C)C(O)C(N)C2O)CC2OC(O)(CC(O)CC(O)C(O)CCC(O)CC(O)CC(=O)OC(C)C(C)C1O)CC(O)C2C(=O)O` (stereo partly specified), the AC50 was under 0.01 µM.

In the case of `CCCCN1C(=O)C2(CCCCC2)N(c2ccc(C)cc2)C1=S`, the AC50 was > 52 µM (inactive). On to `CCOC(=O)N1C(=O)C2(CCCCC2)N(c2ccccc2)C1=S`, for which the AC50 is 0.148 µM.

In the case of `COC(=O)N1C(=O)C2(CCCCC2)N(c2ccc(C)cc2)C1=S`, the AC50 was 1.89 µM. The same measure, in the same setting: the figure for `Cc1ccc(N2C(=S)N(C(=O)OC(C)C)C(=O)C23CCCCC3)cc1` is 8.74 µM; for `CCOC(=O)N1C(=O)C2(CCCCC2)N(c2cccc(C)c2)C1=S` it is 0.189 µM; for `CCOC(=O)N1C(=O)C2(CCCC2)N(c2ccc(C)cc2)C1=S` it is 9.79 µM.
